From article PMC6860364 (British journal of haematology, 2017)

Legend:
[1] = system: CT-L, T-L and C-L catalytic activities of the proteasome; test: Pharmacodynamics: proteasome activity in packed whole blood; type: in vivo, human; conditions: 0·4 and 0·5 mg/m^2 MRZ, study dosing schedule
[2] = preclinical studies; ref Di et al, 2016; cited from earlier work
[3] = historical studies; ref Harrison et al, 2016; cited from earlier work
[4] = Blood pharmacokinetics of MRZ in RRMM patients, Cycle 1 Day 8, non-compartmental; type: in vivo; conditions: human, iv
Outline: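 Relapsed/refractory myeloma patients got the test compound at 0·3–0·5 mg/m² as a 2-h IV infusion on days 1, 4, 8 and 11 of 28-day cycles, with pomalidomide and oral dexamethasone. Saline hydration ran 1 h before and 2 h after infusion. Blood was sampled on Cycle 1 Day 8 pre-dose, at 40, 80 and 120 min into infusion, and 2–90 min after its end.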

In the case of C[C@@]12OC(=O)[C@]1([C@@H](O)[C@@H]1C=CCCC1)NC(=O)[C@@H]2CCCl [MRZ, Marizomib], the “proteasome subunit inhibition in PWB” value [1] is given as “Partial or complete proteasome subunit inhibition in PWB was achieved”, the “ability to cross the blood brain barrier (BBB)” value [2] is given as “crosses the BBB” and the half-life [3] is given as 6 to 10 min. It also gave a Vd [4] of 41 to 86 L and a clearance [4] of 4200 to 9400 mL/min.
